Source: ChEMBL document CHEMBL1131637, “Novel and selective 5-HT2C/2B receptor antagonists as potential anxiolytic agents: synthesis, quantitative structure-activity relationships, and molecular modeling of substituted 1-(3-pyridylcarbamoyl)indolines” (J Med Chem, 1998)

Experiments:
[1] = target: T1, 5-hydroxytryptamine receptor 2C (Homo sapiens, UniProt P28335); experiment: Binding affinity towards cloned human 5-hydroxytryptamine 2C receptor expressed in HEK 293 cells using [3H]mesulergine as radioligand; type: cell-based, HEK293
T1 sequence (P28335 whole entry): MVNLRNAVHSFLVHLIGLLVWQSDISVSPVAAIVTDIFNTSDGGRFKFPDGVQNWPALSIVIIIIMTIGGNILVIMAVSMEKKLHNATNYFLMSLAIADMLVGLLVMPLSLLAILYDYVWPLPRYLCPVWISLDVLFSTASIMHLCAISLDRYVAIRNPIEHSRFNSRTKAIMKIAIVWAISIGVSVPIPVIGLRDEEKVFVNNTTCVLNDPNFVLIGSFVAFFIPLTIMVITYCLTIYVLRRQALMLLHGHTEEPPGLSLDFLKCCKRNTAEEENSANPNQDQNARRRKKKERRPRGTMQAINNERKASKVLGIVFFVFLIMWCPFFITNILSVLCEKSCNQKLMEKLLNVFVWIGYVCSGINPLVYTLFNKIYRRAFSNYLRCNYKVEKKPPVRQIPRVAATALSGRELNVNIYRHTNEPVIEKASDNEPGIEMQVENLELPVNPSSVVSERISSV

[2] = target: 5-hydroxytryptamine receptor 2A (Homo sapiens, UniProt P28223); experiment: Binding affinity towards human 5-hydroxytryptamine 2A receptor expressed in HEK 293 cells using [3H]ketanserin as radioligand; type: cell-based, HEK293
Outline: (§1)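 Radioligand binding on human cloned receptors stably expressed in HEK 293 cells; 5-HT2A labelled with [3H]ketanserin, 5-HT2B with [3H]-5-HT. Values are means of at least two determinations, each within 0.2 log unit of the mean.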

Rattus norvegicus [3] = experiment: Percentage change unpunished lever presses from mean score on 6-8 rats at 2 mg/kg po1h pretest; type: functional
Rattus norvegicus [4] = experiment: Percentage change punished lever presses from mean score on 6-8 rats(P<0.001) at 2 mg/kg po1h pretest; type: functional
Rattus norvegicus [5] = experiment: Percentage change unpunished lever presses from mean score on 6-8 rats at 10 mg/kg po1h pretest; type: functional
Rattus norvegicus [6] = experiment: Percentage change punished lever presses from mean score on 6-8 rats(P<0.001) at 1 mg/kg po1h pretest; type: functional
Rattus norvegicus [7] = organism: Rattus norvegicus; experiment: The dose required to reverse […]- induced hypolocomotion in rat by 50 %; type: functional; details: ip, 0.5 h, read-out: ID50 (the source's name)
Rattus norvegicus [8] = experiment: Percentage change punished lever presses from mean score on 6-8 rats(P<0.001) at 10 mg/kg po1h pretest; type: functional
Rattus norvegicus [9] = experiment: Percentage change punished lever presses from mean score on 6-8 rats(P<0.001) at 5 mg/kg po1h pretest; type: functional
Rattus norvegicus [10] = experiment: Percentage change unpunished lever presses from mean score on 6-8 rats at 0.2 mg/kg po1h pretest; type: functional
Rattus norvegicus [11] = experiment: Percentage change unpunished lever presses from mean score on 6-8 rats at 0.5 mg/kg po1h pretest; type: functional
Rattus norvegicus [12] = experiment: Percentage change unpunished lever presses from mean score on 6-8 rats at 20 mg/kg po1h pretest; type: functional
Rattus norvegicus [13] = experiment: Percentage change punished lever presses from mean score on 6-8 rats(P<0.001) at 20 mg/kg po1h pretest; type: functional
Rattus norvegicus [14] = experiment: Percentage change unpunished lever presses from mean score on 6-8 rats at 1 mg/kg po1h pretest; type: functional
Rattus norvegicus [15] = experiment: Percentage change punished lever presses from mean score on 6-8 rats(P<0.001) at 0.2 mg/kg po1h pretest; type: functional
Rattus norvegicus [16] = experiment: Percentage change unpunished lever presses from mean score on 6-8 rats(P<0.01) at 5 mg/kg po1h pretest
Rattus norvegicus [17] = experiment: Percentage change punished lever presses from mean score on 6-8 rats(P<0.001) at 0.5 mg/kg po1h pretest; type: functional
Rattus norvegicus [18] = experiment: Percentage change unpunished lever presses from mean score on 6-8 rats(P<0.05) at 0.1 mg/kg po1h pretest; type: functional
[19] = target: 5-hydroxytryptamine receptor 2B (Homo sapiens, UniProt P41595); experiment: Binding affinity towards cloned human 5-hydroxytryptamine 2B receptor expressed in HEK 293 cells using [3H]5-HT as radioligand; type: cell-based, HEK293; outline: as §1
Chain of 5-hydroxytryptamine receptor 2B (P41595 whole entry): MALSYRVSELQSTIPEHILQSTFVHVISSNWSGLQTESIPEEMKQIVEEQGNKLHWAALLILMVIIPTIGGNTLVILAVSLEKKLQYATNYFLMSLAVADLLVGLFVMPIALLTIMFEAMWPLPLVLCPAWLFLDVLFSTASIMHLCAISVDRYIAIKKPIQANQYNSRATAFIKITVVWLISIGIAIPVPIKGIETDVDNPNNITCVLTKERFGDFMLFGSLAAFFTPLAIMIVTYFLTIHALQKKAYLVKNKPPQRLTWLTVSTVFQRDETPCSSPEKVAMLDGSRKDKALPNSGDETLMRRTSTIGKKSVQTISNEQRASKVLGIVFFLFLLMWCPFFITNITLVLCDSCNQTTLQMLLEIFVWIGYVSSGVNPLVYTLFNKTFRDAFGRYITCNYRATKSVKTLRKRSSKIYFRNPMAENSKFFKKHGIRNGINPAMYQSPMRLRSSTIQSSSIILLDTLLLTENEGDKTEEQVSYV

Chain of 5-hydroxytryptamine receptor 2A (P28223 whole entry): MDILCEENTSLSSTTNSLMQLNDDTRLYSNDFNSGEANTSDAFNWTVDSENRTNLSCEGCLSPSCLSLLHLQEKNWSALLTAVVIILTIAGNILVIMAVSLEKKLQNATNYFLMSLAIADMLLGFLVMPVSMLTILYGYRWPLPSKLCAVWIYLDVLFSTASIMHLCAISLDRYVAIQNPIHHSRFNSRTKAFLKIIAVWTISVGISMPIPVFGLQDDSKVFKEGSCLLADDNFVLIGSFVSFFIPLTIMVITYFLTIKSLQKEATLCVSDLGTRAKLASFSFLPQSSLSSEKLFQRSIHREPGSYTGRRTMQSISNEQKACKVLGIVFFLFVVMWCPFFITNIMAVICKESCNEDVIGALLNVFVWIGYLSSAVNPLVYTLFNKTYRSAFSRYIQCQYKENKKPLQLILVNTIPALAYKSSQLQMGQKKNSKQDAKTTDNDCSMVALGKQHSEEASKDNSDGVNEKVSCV

| SMILES | Ki [1] [nM] | Ki [2] [nM] | also measured |
| --- | --- | --- | --- |
| COc1cc2c(cc1C(F)(F)C(F)(F)F)N(C(=O)Nc1cccnc1)CC2 | 12.6 | 3980 | – |
| CSc1cc2c(cc1C#N)N(C(=O)Nc1cccnc1)CC2 | 15.8 | 2510 | – |
| COc1cc2c(cc1C(F)(F)F)N(C(=O)Nc1cccnc1)CC2 | 10 | 1000 | Change (Rattus norvegicus [3]): 3%; Change (Rattus norvegicus [4]): 34%; Change (Rattus norvegicus [5]): 0%; Change (Rattus norvegicus [6]): 28%; ED50 (Rattus norvegicus [7]): 0.8 mg/kg; Change (Rattus norvegicus [8]): 63%; Change (Rattus norvegicus [9]): 37%; Change (Rattus norvegicus [10]): 2%; Change (Rattus norvegicus [11]): 2%; Change (Rattus norvegicus [12]): -1%; Change (Rattus norvegicus [13]): 62%; Change (Rattus norvegicus [14]): -2%; Change (Rattus norvegicus [15]): 26%; Change (Rattus norvegicus [16]): 8%; Change (Rattus norvegicus [17]): 36%; Change (Rattus norvegicus [18]): 8% |
| Cc1ccc2c(c1Br)CCN2C(=O)Nc1cccnc1 | 7.94 | 126 | – |
| O=C(Nc1cccnc1)N1CCc2cc(Cl)ccc21 | 79.4 | 2510 | – |
| Cc1ccc2c(c1I)CCN2C(=O)Nc1cccnc1 | 25.1 | 2510 | – |
| Cc1cc2c(cc1Cl)CCN2C(=O)Nc1cccnc1 | 10 | 398 | – |
| O=C(Nc1cccnc1)N1CCc2ccc(Cl)cc21 | 50.1 | 794 | – |
| CC(C)c1cc2c(cc1Cl)N(C(=O)Nc1cccnc1)CC2 | 20 | 2000 | – |
| O=C(Nc1cccnc1)N1CCc2ccc(Cl)c(Cl)c21 | 794 | 5010 | – |
| O=C(Nc1cccnc1)N1CCc2cc(Cl)c(Cl)cc21 | 7.94 | 251 | – |
| CSc1cc2c(cc1Br)CCN2C(=O)Nc1cccnc1 | 50.1 | 2510 | – |

The remaining compounds from weak to strong by Ki [1], led by results:

| Ki [1] [nM] | Ki [2] [nM] | SMILES | also measured |
| --- | --- | --- | --- |
| 316 | > 6310 | CN(C)c1ccc2c(c1)CCN2C(=O)Nc1cccnc1 | – |
| 158 | 5010 | Cc1ccc2c(c1)CCN2C(=O)Nc1cccnc1 | – |
| 126 | 5010 | O=C(Nc1cccnc1)N1CCc2cc(-c3ccccc3)ccc21 | – |
| 63.1 | 5010 | CSc1ccc2c(c1Cl)CCN2C(=O)Nc1cccnc1 | – |
| 39.8 | 3980 | CSc1ccc2c(c1)CCN2C(=O)Nc1cccnc1 | – |
| 31.6 | 5010 | CC(C)Sc1cc2c(cc1C(F)(F)F)N(C(=O)Nc1cccnc1)CC2 | – |
| 31.6 | 6310 | COC(=O)c1cc2c(cc1Cl)N(C(=O)Nc1cccnc1)CC2 | ED50 (Rattus norvegicus [7]): 16 mg/kg |
| 20 | 1260 | CCCc1cc2c(cc1Cl)N(C(=O)Nc1cccnc1)CC2 | – |
| 20 | 3980 | O=C(Nc1cccnc1)N1CCc2cc(OCC3CC3)c(C(F)(F)F)cc21 | – |
| 12.6 | 1580 | COc1cc2c(cc1Br)N(C(=O)Nc1cccnc1)CC2 | ED50 (Rattus norvegicus [7]): 1.8 mg/kg |
| 3.98 | 63.1 | Cc1cc2c(cc1Br)N(C(=O)Nc1cccnc1)CC2 | – |
| 3.16 | 100 | O=C(Nc1cccnc1)N1CCc2cc(I)c(Cl)cc21 | – |
| 3.16 | 63.1 | Cc1cc2c(cc1I)N(C(=O)Nc1cccnc1)CC2 | – |
| 3.16 | 3160 | CCSc1cc2c(cc1C(F)(F)F)N(C(=O)Nc1cccnc1)CC2 | Ki [19]: 10 nM; ED50 (Rattus norvegicus [7]): 4.4 mg/kg |
